Hits are enriched below; roughly 1.9% of the tested compounds scored in any of these assays.
M5 ag: CHRM5 agonism in calcium assay | CHO-K1 hM5 cells, Fluo-8 calcium fluorescence; 0% DMSO wells, 100% maximal acetylcholine response | activation, % at 3 µM | actives 0.19% (n = 360,000) | AID 624037;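 active = activation above the run's mean over test compounds plus 3 SD, cut at about 23% in these data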;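 note: signal is peak over basal fluorescence ratio across the kinetic read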
CHRM5 PAM: positive allosteric modulators of human muscarinic M5 receptor; P08912; CHO-K1 hM5, Fluo-8 calcium, ACh EC20 PAM; 0% = ACh EC20, 100% = ACh EC100; activation, % at 3 µM; actives 0.3% (n = 360,000); AID 624038;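 active = activation above the run cutoff, the mean activation of all test compounds plus 3 SD, cut at about 18% in these data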
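Replicates: One well per compound, no replicates | System: Human M5 receptor in CHO-K1 cells | Benchmarks: Low control EC20 acetylcholine (0%), high control EC100 acetylcholine (100%) | Probe or stimulus: Acetylcholine, EC20 level | Times: Fluo-8 loading 80 min at 37 °C plus 30 min room temperature | Signal: Intracellular calcium via Fluo-8 fluorescence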
M4 PAM: potentiates acetylcholine response at human M4 receptor | CHO-K1 hM4/Gqi5, Fluo-8 calcium fluorescence, ACh EC20; 0% = ACh EC20, 100% = maximal ACh | P08173 | actives 0.4% (n = 360,000) | activation, % at 3 µM;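 active = activation above its plate's cutoff, the mean activation of sample wells plus 3 SD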
Target sequence (P08173 whole entry, looked up): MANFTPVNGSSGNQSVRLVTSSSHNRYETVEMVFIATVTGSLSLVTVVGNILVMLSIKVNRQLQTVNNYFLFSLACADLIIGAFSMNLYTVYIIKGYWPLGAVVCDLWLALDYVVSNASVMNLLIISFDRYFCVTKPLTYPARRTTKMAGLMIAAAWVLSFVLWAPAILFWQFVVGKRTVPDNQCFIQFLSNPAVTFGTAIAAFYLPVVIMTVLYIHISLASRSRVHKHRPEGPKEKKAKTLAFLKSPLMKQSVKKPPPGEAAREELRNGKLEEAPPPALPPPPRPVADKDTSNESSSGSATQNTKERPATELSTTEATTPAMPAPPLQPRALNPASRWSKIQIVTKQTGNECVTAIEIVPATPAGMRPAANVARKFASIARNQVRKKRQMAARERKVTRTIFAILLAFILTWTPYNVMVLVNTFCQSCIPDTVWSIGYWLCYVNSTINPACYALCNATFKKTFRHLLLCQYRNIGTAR
M4 antag: CHRM4 antagonism in calcium assay; CHO-hM4 cells, ACh EC80, Fluo-8 calcium fluorescence; inhibition, % at 3 µM; actives 0.73% (n = 360,000); AID 624125;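 active = inhibition above its plate's cutoff, the mean inhibition of sample wells plus 3 SD, cut at about 27% in these data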;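 note: 0% = acetylcholine EC80 with DMSO and 100% = DMSO without agonist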
CHRM4 agonist: CHRM4 agonism in calcium assay. P08173. CHO-K1 hM4/Gqi5, Fluo-8 calcium fluorescence; vehicle 0%, full acetylcholine response 100%. activation, % at 3 µM. actives 0.14% (n = 360,000). AID 624127;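 active = activation above the run mean over all test wells plus 3 SD, cut at about 32% in these data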;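 note: peak over basal fluorescence ratio per well then scaled between controls; 0% = DMSO wells and 100% = acetylcholine at EC100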
M5 antag: antagonists of human muscarinic M5 receptor (CHRM5) | P08912 | CHO-hM5 cells, Fluo-8 calcium fluorescence, ACh EC80 | inhibition, % at 3 µM | actives 0.59% (n = 360,000);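 active = inhibition above a per-plate cutoff, the mean of that plate's test compounds plus 3 SD, cut at about 27% in these data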;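 note: 0% = acetylcholine EC80 with DMSO and 100% = DMSO without agonist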
* hit, by the source's call.

SMILES | M5 ag | CHRM5 PAM | M4 PAM | M4 antag | CHRM4 agonist | M5 antag
Cc1ncc(CN2CCCC(C(=O)Nc3ccc(-c4ccco4)cc3)C2)n1C (stereo unspecified) | -7.7 | -2.5 | -11.9 | 30.9* | 0.6 | 5.8
Cc1ccc([C@@H]2CC=C(C(=O)O)[C@H](c3ccc(Cl)cc3)N2S(=O)(=O)c2ccccc2C)cc1 | -2.5 | 4.5 | 5.0 | -0.8 | -0.2 | -4.9
CCOc1ccccc1CN1CCNC(=O)C1CC(=O)N(C)Cc1cnccn1 (stereo unspecified) | 6.8 | 3.6 | -0.2 | -5.2 | 0.7 | -8.5
COC(=O)[C@H](Cc1ccccc1)NC(=O)NCCc1ccc(S(N)(=O)=O)cc1 | 0.5 | 0.3 | -2.8 | -1.0 | -0.1 | 1.5
O=C(CC1CCC1)Nc1cccc2c([N+](=O)[O-])cccc12 | -6.7 | -11.2 | -10.6 | 7.8 | 0.4 | 27.5*
COc1cc(C(=O)NCc2cccnc2)ccc1OCC(=O)Nc1cccc(C(F)(F)F)c1 | 6.7 | -24.1 | -8.0 | -2.4 | 20.2 | 16.4
CN(C)c1ccc(-c2ccnc3c2CC(C)(C(=O)NCc2ccco2)O3)cc1 (stereo unspecified) | -1.8 | 2.4 | 4.9 | -0.9 | 0.2 | 1.2
Cc1occc1C(=O)N/N=C/c1cccc2ccccc12 | -3.3 | -5.8 | -4.4 | 14.2 | 1.9 | 15.9
CCOC(=O)c1[nH]c2ccc(Br)cc2c1NC(=O)CCN1CCCC(C)(C)C1 | -6.4 | -20.4 | -33.7 | 32.6* | 2.7 | 46.0*
COc1cc(OC)cc(C(=O)Nc2cccc(N3CCCC3)c2)c1 | 2.1 | 2.4 | -9.7 | 28.0* | 1.3 | -6.6
Cc1cc(NC(=O)CSc2ccc3nnc(CCNC(=O)c4ccccc4)n3n2)no1 | -7.4 | -3.9 | 30.4* | -3.0 | 0.9 | 0.6
COc1ccccc1NC(=O)Cc1nnc(SCC(=O)NC2CCCC2)n1C | -2.1 | -6.8 | -2.4 | 14.9 | 1.6 | 22.9
COC(=O)CCCN1C(=O)NC(c2ccc(-c3ccccc3)cc2)C(C(=O)OCc2ccccc2)=C1C (stereo unspecified) | 1.1 | 1.9 | 1.0 | 4.1 | -0.5 | -0.5
N=C1/C(=C/c2coc3ccccc3c2=O)C(=O)N=C2SC(c3ccco3)=NN12 | 222.9* | -35.4 | -19.4 | 23.2 | 64.3* | 53.4*
O=C(O)CC(SCC(=O)Nc1ccc(S(=O)(=O)N2CCCC2)cc1)C(=O)O (stereo unspecified) | -5.7 | -4.7 | 7.1 | -18.5 | -0.7 | -2.7
O=C(CSc1nc(C(F)(F)F)cc(=O)[nH]1)Nc1cccc2ccccc12 | -2.3 | 16.8 | 22.5* | -8.5 | 0.0 | -18.5
CCC(C)C(NC(=O)c1ccccc1)C(=O)N1CCN(C(=O)c2ccccc2)CC1 (stereo unspecified) | -0.1 | 2.0 | 6.1 | -5.7 | 2.5 | -1.4
COCCN1CCC(CNCc2c(C(=O)N3CCCCC3)nc3c(C)cccn23)C1 (stereo unspecified) | 6.3 | 23.0* | -0.3 | -5.2 | 1.0 | -2.9
N=C1C(c2ccccc2)=C(O)CN1CCO | 1.8 | 6.6 | 17.4* | -7.6 | 4.1 | -10.1
COc1ccc(NC(=O)C(=O)NCCCO)cc1Cl | 0.7 | -4.4 | 5.2 | -4.7 | 4.9 | 4.4
COc1ccc(S(=O)(=O)Nc2ccc3c(c2)C(=O)N([C@H](C)CO)C[C@H](C)[C@@H](CN(C)S(=O)(=O)c2ccc(F)cc2)O3)cc1 | -2.7 | -6.8 | -0.8 | -5.9 | 0.0 | 10.4
O=C(CNC1CCCCC1)N1CCc2ccccc2C1 | -0.9 | -3.1 | 1.2 | 30.4* | 1.0 | 17.5
CCCCN(CC(=O)NC1CC1)S(=O)(=O)c1ccc(OCC)cc1 | -0.3 | -1.9 | -6.4 | 28.6* | -0.2 | 2.9
COC(=O)c1sc(NC(C)=O)c(C(=O)OC)c1C | -7.9 | -1.8 | 20.6* | -6.8 | 3.2 | -4.6
COc1ccc(NC(=O)CCCc2ccccc2)cc1OC | 2.3 | -6.3 | 0.9 | 7.8 | 2.4 | 1.4
CCCc1ncc(C(O)(c2ccccc2)c2ccc(C)cc2)n1C (stereo unspecified) | -8.8 | -18.9 | -18.8 | 50.2* | 2.8 | 73.2*
Cc1ccc(/C(CSc2nccn2-c2ncc(C(F)(F)F)cc2Cl)=N\O)cc1 | 2.5 | -5.4 | -2.4 | 8.5 | 4.6 | 0.1
CCN1C(=O)CC2(C[N+]3(C)CCC2CC3)C1=O (stereo unspecified) | -5.5 | -16.6 | -17.8 | 3.8 | 1.4 | 52.9*

High-throughput results (PubChem BioAssay)
